High-throughput results: PubChem BioAssay, several laboratories
Only a selection was taken, and hits are over-represented in it overall.
UPR CHOP act: apoptotic UPR (CHOP) activation. CHO-CHOP luciferase reporter, luminescence; percent of tunicamycin response over DMSO baseline. activation, % at 10 µM. 330,000 tested, 0.34% active. AID 449763;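 active means at 10 µM dose, activation of 40% or more, normalized to positive control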;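 further: 100% = tunicamycin at 10 µg/mL and 0% = DMSO alone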
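System: CHO-CHOP luciferase reporter cell line | Buffer or medium: F12 medium containing 10% fetal bovine serum | Doses: One dose, 10 µM in 0.5% DMSO | Times: 6 h compound exposure at 37 °C after overnight seeding | Signal: Luciferase luminescence | Read-out: % activation vs tunicamycin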
CHOP inhibitor: inhibitors of CHOP induction in ER stress response; AID 2732; CHO-K1 CHOP-promoter luciferase, tunicamycin-induced, 15-18 h; 220,000 tested, 3.8% active; inhibition, % at 10 µM;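 active means compounds that reduced the stress-induced luciferase reporter signal by more than about 70% of percent inhibition, limit read from the data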;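 further: 0% = tunicamycin plus vehicle and 100% = wells without tunicamycin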
TLR4 MyD88 comp: inhibitors of human TLR4-MyD88 binding; HeLa CL3-4 TLR4/MyD88 BLA complementation, FRET ratio; O00206+Q99836; 200,000 tested, 0.18% active; inhibition, % at 8.4 µM; in the data active means inhibition above about 25%;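 further: 0% = vehicle and 100% = reference inhibitor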
Target sequence (O00206 whole entry, looked up): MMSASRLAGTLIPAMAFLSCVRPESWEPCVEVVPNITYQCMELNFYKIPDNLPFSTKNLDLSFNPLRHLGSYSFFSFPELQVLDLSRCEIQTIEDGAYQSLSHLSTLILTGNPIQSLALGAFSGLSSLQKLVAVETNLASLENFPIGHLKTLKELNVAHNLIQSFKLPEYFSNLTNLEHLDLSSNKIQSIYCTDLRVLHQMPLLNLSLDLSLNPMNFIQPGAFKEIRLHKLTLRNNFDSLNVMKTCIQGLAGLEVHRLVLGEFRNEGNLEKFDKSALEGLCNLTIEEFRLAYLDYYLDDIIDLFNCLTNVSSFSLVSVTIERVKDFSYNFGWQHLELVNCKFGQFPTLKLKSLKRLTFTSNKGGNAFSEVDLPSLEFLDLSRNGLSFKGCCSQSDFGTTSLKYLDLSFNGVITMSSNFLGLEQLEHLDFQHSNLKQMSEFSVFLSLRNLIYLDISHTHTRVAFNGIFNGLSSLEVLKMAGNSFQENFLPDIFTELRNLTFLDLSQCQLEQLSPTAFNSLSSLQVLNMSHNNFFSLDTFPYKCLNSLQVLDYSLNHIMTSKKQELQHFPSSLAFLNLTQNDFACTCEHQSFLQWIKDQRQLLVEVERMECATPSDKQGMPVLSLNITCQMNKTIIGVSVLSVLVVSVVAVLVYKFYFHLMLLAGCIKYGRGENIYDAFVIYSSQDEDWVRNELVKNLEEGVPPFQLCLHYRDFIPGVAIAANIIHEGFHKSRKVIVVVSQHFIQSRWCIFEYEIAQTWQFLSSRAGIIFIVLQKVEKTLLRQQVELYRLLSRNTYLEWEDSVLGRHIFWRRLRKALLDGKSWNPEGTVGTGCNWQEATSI
Target sequence (Q99836 whole entry, looked up): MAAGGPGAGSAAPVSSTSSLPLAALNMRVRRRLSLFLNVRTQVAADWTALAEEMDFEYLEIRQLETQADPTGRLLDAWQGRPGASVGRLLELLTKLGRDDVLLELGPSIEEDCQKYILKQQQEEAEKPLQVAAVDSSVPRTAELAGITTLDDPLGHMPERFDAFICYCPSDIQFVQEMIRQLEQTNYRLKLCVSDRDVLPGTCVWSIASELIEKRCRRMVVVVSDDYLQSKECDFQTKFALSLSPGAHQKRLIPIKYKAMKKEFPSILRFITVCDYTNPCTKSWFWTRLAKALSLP
TLR9-MyD88 block: inhibitors of human TLR9-MyD88 binding. CHO BLA complementation TLR9-MyD88, CCF4 FRET ratio. inhibition, % at 4.98 µM. 340,000 tested, 0.21% active;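 active means inhibition above the mean over all tested compounds plus 3 SD, cut at about 21% in these data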;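 further: 0% = DMSO only wells and 100% = clavulanate BLA inhibitor control wells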
NOD2-RIPK2 inh: inhibitors of human NOD2-RIPK2 interaction | O43353 | CHO BLA complementation NOD2-RIPK2, CCF4 ratio | inhibition, % at 4.98 µM | 360,000 tested, 0.38% active; in the data active means inhibition above about 21%;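 further: 0% = vehicle only and 100% = reference blocker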
XBP1 UPR activ: activators of adaptive arm of unfolded protein response (XBP1) | CHO-XBP1 luciferase reporter, IRE1-XBP1 UPR activation, luminescence; percent of tunicamycin response, DMSO as zero | 330,000 tested, 0.33% active | activation, % at 20 µM;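 active means versus positive control, 20 µM dose yields 30% or more activation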;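 further: 100% = tunicamycin at 10 µg/mL and 0% = DMSO only wells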
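Material: CHO-XBP1 cells stably carrying IRE1-XBP1-driven luciferase reporter / Amount: 1000 cells per well / Compound: 20 µM, 1% DMSO / Times: 6 h treatment, 37 °C / Detection: luciferase luminescence / Measure: % activation of reporter signal versus tunicamycin and DMSO controls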
Numbers without * were called inactive.

Results for CCSc1nnc(NC(=O)c2cc(C)oc2C)s1 ?
UPR CHOP act: 4.0; CHOP inhibitor: 77.9*; TLR4 MyD88 comp: -16.0; TLR9-MyD88 block: -4.7; NOD2-RIPK2 inh: -22.4; XBP1 UPR activ: 2.2

What do the screens show for `Cc1noc(-c2ccc(Cl)cc2)c1C(=O)O/N=C(\N)c1ccc(C(C)(C)C)cc1`?
UPR CHOP act: 2.9; CHOP inhibitor: 79.6*; TLR9-MyD88 block: -6.8; NOD2-RIPK2 inh: -10.6; XBP1 UPR activ: -3.1

What do the screens show for `O=C(c1[nH]c(C(F)(F)F)nc1-c1ccccc1)N1CCN(c2ccccn2)CC1`?
NOD2-RIPK2 inh: 0.1

What do the screens show for `COc1ccc(Oc2ccc(/C=C/C(=O)c3ccc(O)cc3)cc2[N+](=O)[O-])cc1`?
UPR CHOP act: 13.0; CHOP inhibitor: 86.5*; TLR4 MyD88 comp: -12.0; TLR9-MyD88 block: 0.9; NOD2-RIPK2 inh: -48.4; XBP1 UPR activ: 4.3

What do the screens show for `O=C(CNc1ccc2ccccc2c1)N/N=C/c1ccc([N+](=O)[O-])o1`?
UPR CHOP act: -1.2; CHOP inhibitor: 99.4*; TLR4 MyD88 comp: -7.2; TLR9-MyD88 block: -1.8; NOD2-RIPK2 inh: 3.1; XBP1 UPR activ: -1.6

What do the screens show for `CC(=O)C1C=CC(C)(C(=O)O)C2C=C(C)C(=O)C(C)(O)C12` (stereo not given)?
TLR9-MyD88 block: -8.2; NOD2-RIPK2 inh: 1.5

How did Cc1ccc(-n2c(O)c(/C=N/NC(=O)C3COc4ccccc4O3)c3ccccc3c2=O)cc1 (stereo not given) do in these assays?
UPR CHOP act: 0.1; CHOP inhibitor: 35.3; TLR4 MyD88 comp: 9.4; TLR9-MyD88 block: 15.0; NOD2-RIPK2 inh: 11.2; XBP1 UPR activ: 0.8

What do the screens show for `Cc1cccc(C(C)C)c1NC(=O)COC(=O)c1cccc(S(=O)(=O)N2CCc3ccccc3C2)c1`?
UPR CHOP act: -0.2; CHOP inhibitor: 85.3*; TLR4 MyD88 comp: 0.5; TLR9-MyD88 block: -1.4; NOD2-RIPK2 inh: 1.4; XBP1 UPR activ: -1.1

Results for c1ccc(CNc2ncnc3scc(-c4cccs4)c23)nc1 ?
UPR CHOP act: -1.5; CHOP inhibitor: 71.8*; TLR4 MyD88 comp: 9.4; TLR9-MyD88 block: -6.4; NOD2-RIPK2 inh: -16.1; XBP1 UPR activ: 1.6

Results for CC(C)CC(=O)NC(=S)Nc1ccc(N2CCN(C(=O)c3cccs3)CC2)cc1 ?
UPR CHOP act: 10.9; CHOP inhibitor: 76.5*; TLR9-MyD88 block: 7.3; NOD2-RIPK2 inh: -2.1; XBP1 UPR activ: -5.3

How did Cc1ccc(-c2[nH]nc(N)c2N=Nc2ccccc2C)cc1 do in these assays?
UPR CHOP act: 0.9; CHOP inhibitor: 59.8; TLR4 MyD88 comp: 0.8; TLR9-MyD88 block: 13.8; NOD2-RIPK2 inh: 15.8; XBP1 UPR activ: 1.9

How did O=C1OCCN1C(=O)[C@H]1[C@H](c2ccc(Cl)cc2)C(c2cccc(Cl)c2)=NN1c1ccccc1 do in these assays?
UPR CHOP act: 2.3; CHOP inhibitor: 5.0; TLR4 MyD88 comp: 2.0; TLR9-MyD88 block: 13.0; NOD2-RIPK2 inh: 14.8; XBP1 UPR activ: -0.6

What do the screens show for `COc1ccc(/C=C/C(=O)OCC(=O)Nc2ccc3[nH]c(=O)[nH]c3c2)cc1OC`?
UPR CHOP act: -1.0; TLR9-MyD88 block: 2.7; NOD2-RIPK2 inh: 1.7; XBP1 UPR activ: 0.0

What do the screens show for `COC(=O)c1sccc1NC(=O)c1cc(-c2cc(C)ccc2C)nc2ccccc12`?
UPR CHOP act: 1.2; CHOP inhibitor: 92.8*; TLR4 MyD88 comp: 2.4; TLR9-MyD88 block: 4.6; NOD2-RIPK2 inh: -14.0; XBP1 UPR activ: 0.2

What do the screens show for `CC(C)(C)n1nc(-c2ccc(Cl)cc2)c2c(N)ncnc21`?
UPR CHOP act: -1.1; CHOP inhibitor: 84.3*; TLR4 MyD88 comp: -0.4; TLR9-MyD88 block: 3.9; NOD2-RIPK2 inh: 0.2; XBP1 UPR activ: 16.9

Results for O=C1CCC2S/C(=C/Nc3ccc(C(F)(F)F)cc3)C(=O)N12 (stereo not given) ?
UPR CHOP act: -8.8; CHOP inhibitor: 94.9*; TLR4 MyD88 comp: 2.9; TLR9-MyD88 block: 0.7; NOD2-RIPK2 inh: -1.8; XBP1 UPR activ: -6.8

Results for Cc1cc(C)cc(NC(=O)C(Sc2ncnc3ccccc23)c2ccccc2)c1 (stereo not given) ?
UPR CHOP act: 1.5; CHOP inhibitor: 23.2; TLR4 MyD88 comp: -1.5; TLR9-MyD88 block: 11.4; NOD2-RIPK2 inh: -1.9; XBP1 UPR activ: -2.6

What do the screens show for `CN(C(=O)Nc1ccc(Cl)cc1Cl)[C@H]1c2cc(Br)ccc2OC[C@H]1CO`?
UPR CHOP act: -1.3; CHOP inhibitor: 89.0*; TLR4 MyD88 comp: -4.9; TLR9-MyD88 block: 4.9; NOD2-RIPK2 inh: -1.2; XBP1 UPR activ: -1.6

What do the screens show for `COc1ccc(CNC(=O)C2CCN(S(=O)(=O)c3ccc(N4CCCC4=O)cc3)CC2)cc1`?
TLR9-MyD88 block: -4.8; NOD2-RIPK2 inh: -7.3

How did O=C(Nc1ccc(F)cc1)C(c1ccncc1)N1CCN(CC(=O)N2CCCC2)CC1 (stereo not given) do in these assays?
NOD2-RIPK2 inh: -12.7

What do the screens show for `Cc1ccccc1/C=C1\OC(=O)c2ccccc21`?
UPR CHOP act: 4.5; CHOP inhibitor: 86.9*; TLR4 MyD88 comp: -8.1; TLR9-MyD88 block: 5.0; NOD2-RIPK2 inh: -13.9; XBP1 UPR activ: 3.2

How did COc1cc(C(=O)NC(=S)Nc2ccc3ccccc3c2)cc(OC)c1OC do in these assays?
TLR9-MyD88 block: 7.9; NOD2-RIPK2 inh: 3.1

Results for CCc1c(O)c(/C(C)=N\O)c(=O)n(-c2ccccc2)c1-c1ccccc1 ?
UPR CHOP act: 2.1; CHOP inhibitor: 4.6; TLR4 MyD88 comp: -0.4; TLR9-MyD88 block: -6.2; NOD2-RIPK2 inh: -13.7; XBP1 UPR activ: -0.9

How did COc1ccc(C(=O)Nc2ccc(Oc3ncnc4sc(-c5ccccc5)cc34)cc2)cc1OC do in these assays?
UPR CHOP act: 0.1; CHOP inhibitor: 59.0; TLR4 MyD88 comp: -7.6; TLR9-MyD88 block: -1.5; NOD2-RIPK2 inh: -1.9; XBP1 UPR activ: 7.0

What do the screens show for `CCOC(=O)c1cc2c(ccn2C)n1CC(=O)N1CCC(Cc2ccccc2)CC1`?
UPR CHOP act: -2.2; CHOP inhibitor: 71.1*; TLR4 MyD88 comp: -6.7; TLR9-MyD88 block: 9.1; NOD2-RIPK2 inh: -8.2; XBP1 UPR activ: 0.5

What do the screens show for `CC1CCCCN1S(=O)(=O)c1ccc(C(=O)Nc2nnc(-c3ccccc3Cl)o2)cc1` (stereo not given)?
UPR CHOP act: 13.2; CHOP inhibitor: 77.3*; TLR4 MyD88 comp: 3.0; TLR9-MyD88 block: -8.7; NOD2-RIPK2 inh: 0.5; XBP1 UPR activ: 1.4

Results for CN1C(=O)[C@@](O)(c2cn(C)c3ccccc23)c2cc(F)ccc21 ?
NOD2-RIPK2 inh: 2.3

Results for Cc1ccc([C@H]2N[C@]3(CCCN(Cc4ccc(C(F)(F)F)cc4)C3=O)[C@H]3C(=O)N(Cc4ccccc4)C(=O)[C@@H]23)cc1 ?
TLR9-MyD88 block: -2.8; NOD2-RIPK2 inh: 12.0

Results for Clc1ccc(-c2noc(CSc3nnc(Cc4cccs4)n3-c3ccccc3)n2)cc1 ?
UPR CHOP act: 0.4; CHOP inhibitor: 81.0*; TLR4 MyD88 comp: -13.1; TLR9-MyD88 block: -1.9; NOD2-RIPK2 inh: 2.4; XBP1 UPR activ: -2.2
